Published values of several laboratories.
Target: Tyrosine-protein kinase HCK (HCK, Homo sapiens, UniProt P08631)

| Structure (SMILES) | test | setting | remaining binding [%] |
| --- | --- | --- | --- |
| O=C1NC(c2ccccn2)Sc2ccccc21 (stereo not drawn) | cell-free assay, competition with immobilised ligand | 1 µM | 90 |
| FC(F)(F)Oc1cccc(-c2cnc3ccc(-c4ccncc4)nn23)c1 | cell-free assay, competition with immobilised ligand | 5 µM | 71 |
| COCCOc1nc(-c2ccc(Cl)nc2)nc2c1CN(C(=O)c1ncn3ccccc13)CC2 | cell-free assay, competition with immobilised ligand | 0.1 µM | 100 |
| C[C@@H](c1ccc(-n2cnc3c(N)ncnc32)cc1)N1CCc2nn(C)c(Cc3ccccc3)c2C1=O | binding, competition with immobilised ligand | 0.1 µM | 86 |
| CN(C)c1nccc(-c2cnc3ncccn23)n1 | binding | 1 µM | 100 |
| COc1cnc(Nc2cccc(S(N)(=O)=O)c2)nc1N1CCN(c2ccccc2)CC1 | binding, competition with immobilised ligand | 1 µM | 100 |
| O=C(c1ccc(Nc2ncc(Cl)c(-c3ccc(Cl)s3)n2)cc1)N1CCC(N2CCCC2)CC1 | binding, competition with immobilised ligand | 1 µM | 100 |
| CS(=O)(=O)c1cc(C2(NC(=O)c3cncc4c3cnn4-c3ccc(F)cc3)CC2)ccn1 | cell-free assay, competition with immobilised ligand | 1 µM | 100 |
| C=CC(=O)N1CCC(C(=O)NCC(=O)N2CCN(c3nc(-c4cnc(N)nc4C(F)F)nc(N4CCOCC4)n3)CC2)CC1 | binding, competition with immobilised ligand | 1 µM | 86 |
| O=C(NCCCN1CCOCC1)c1ccc(Nc2nccc(-c3cc4ccccc4s3)n2)cc1 | binding, competition with immobilised ligand | 1 µM | 95 |
| COc1ncc2cc3ccccc3nc2c1C#N | cell-free assay, competition with immobilised ligand | 5 µM | 100 |
| N[C@@H]1CCN(c2nccc(-c3cnn4ncccc34)n2)C1 | binding | 1 µM | 100 |
| O=C(NCCCN1CCOCC1)c1ccc(Nc2ncc(Cl)c(-c3ccc(Cl)s3)n2)cc1 | binding, competition with immobilised ligand | 1 µM | 100 |
| F[C@@H]1CCN(c2nccc(-c3cnn4ncccc34)n2)C1 | binding | 1 µM | 78 |
| O=C(Nc1c[nH]nc1C(=O)NC1CCNCC1)c1cc(F)cc(F)c1 | binding, competition with immobilised ligand | 1 µM | 100 |
| c1cnn2ncc(-c3ccnc(N4CCC45COC5)n3)c2c1 | binding | 1 µM | 90 |
| CC(C)CC(=O)N1CCc2nc(-c3ccc(Br)cc3)nc(N(C)Cc3ccccc3)c2C1 | cell-free assay, competition with immobilised ligand | 0.1 µM | 94 |
| C[C@H]1CCN(c2nccc(-c3cnn4ncccc34)n2)C1 | binding | 1 µM | 95 |
| O=C(NCc1ncc(C(F)(F)F)cc1Cl)c1ccc2c(c1)C1(CCS(=O)(=O)CC1)[C@@H](C1CC1)N2S(=O)(=O)c1ccc(F)cc1 | cell-free assay, competition with immobilised ligand | 1 µM | 86 |
| CN(C)c1ncc(F)c(-c2cnn3ncccc23)n1 | binding | 1 µM | 46 |
| CCS(=O)(=O)c1cc2cc(C[C@](O)(CC(C)(C)c3ccc(F)cc3C(N)=O)C(F)(F)F)[nH]c2cn1 | cell-free assay, competition with immobilised ligand | 1 µM | 100 |
